From ChEMBL document CHEMBL5143527, “Discovery and optimization of cyclohexane-1,4-diamines as allosteric MALT1 inhibitors” (Eur J Med Chem, 2022)
≈ marks a conversion by molar mass, not a printed value.

Assays:
[1] = biological target: T1, Mucosa-associated lymphoid tissue lymphoma translocation protein 1 (Homo sapiens, UniProt Q9UDY8); test: Inhibition of human MALT1 in human MCF7 cells assessed as MALT1 mediated cleavage of human A20 in cytosol by fluorescence microscopy; assay type: subcellular
T1 sequence (Q9UDY8 whole entry): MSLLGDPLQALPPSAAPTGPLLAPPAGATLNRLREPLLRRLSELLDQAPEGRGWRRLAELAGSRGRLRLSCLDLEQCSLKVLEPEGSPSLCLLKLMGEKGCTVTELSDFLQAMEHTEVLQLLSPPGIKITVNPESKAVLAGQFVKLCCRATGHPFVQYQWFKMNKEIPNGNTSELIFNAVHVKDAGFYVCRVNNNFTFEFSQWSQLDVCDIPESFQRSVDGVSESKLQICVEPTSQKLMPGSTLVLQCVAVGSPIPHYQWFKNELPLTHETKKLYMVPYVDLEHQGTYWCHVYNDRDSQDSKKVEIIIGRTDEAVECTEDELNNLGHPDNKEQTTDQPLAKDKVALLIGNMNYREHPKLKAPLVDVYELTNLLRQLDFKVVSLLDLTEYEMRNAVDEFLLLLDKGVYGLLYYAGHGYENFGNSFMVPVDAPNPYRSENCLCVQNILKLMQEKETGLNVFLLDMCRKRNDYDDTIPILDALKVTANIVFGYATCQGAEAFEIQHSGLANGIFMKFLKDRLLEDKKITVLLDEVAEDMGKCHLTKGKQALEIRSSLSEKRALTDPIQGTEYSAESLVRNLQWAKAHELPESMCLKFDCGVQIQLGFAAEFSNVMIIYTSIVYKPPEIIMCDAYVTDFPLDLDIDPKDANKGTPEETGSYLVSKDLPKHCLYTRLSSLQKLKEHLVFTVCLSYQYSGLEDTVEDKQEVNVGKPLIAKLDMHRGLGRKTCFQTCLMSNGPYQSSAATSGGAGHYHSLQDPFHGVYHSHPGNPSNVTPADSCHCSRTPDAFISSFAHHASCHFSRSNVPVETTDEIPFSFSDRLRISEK
In short: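 Cellular MALT1 activity in MCF7 cells, read as inhibition of MALT1-mediated cleavage of human A20.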

[2] = biological target: T1, Mucosa-associated lymphoid tissue lymphoma translocation protein 1; test: Inhibition of human MALT1 assessed as cleavage of substrate using fluorescent labeled Ac-LRSR-Rh110 peptide as substrate incubated for 30 mins followed by substrate addition and measured after 3 to 4 hrs by FRET assay
In short: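 Fluorogenic MALT1 cleavage assay with the tetrapeptide LRSR carrying rhodamine 110 and a non-fluorescent quencher; signal read as FRET. Horseradish peroxidase and resazurin redox counter-assays used to exclude artefacts. Values are the mean of at least three independent measurements, with standard deviation.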

[3] = Lipophilicity, log D of compound at 7.4 by LC-MS analysis; assay type: physicochemical; details: pH 7.4
In short: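 ChromlogD at pH 7.4: retention time on an LCMS system with an aqueous mobile phase, converted to lipophilicity with a calibration curve.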

[4] = Metabolic stability in human liver microsomes assessed as intrinsic clearance by LC-MS/MS analysis; assay type: ADME, Microsome; details: read-out: CLH
In short: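 Human liver microsomes, compound incubated; intrinsic clearance from disappearance of the parent compound over time.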

Cytochrome P450 2C9 = Cytochrome P450 2C9 (Homo sapiens, UniProt P11712); test: Inhibition of CYP2C9 (unknown origin); assay type: ADME
Cytochrome P450 2D6 = Cytochrome P450 2D6 (Homo sapiens, UniProt P10635); test: Inhibition of CYP2D6 (unknown origin); assay type: ADME
[5] = AUC in Wistar Han rat at 0.9 mg/kg, po or 0.5 mg/kg, iv; assay type: ADME, organism-based; parameters: dose 0.9 mg/kg, route po; details: in vivo
[6] = Solubility of compound in PBS at pH 7.4 incubated for 20 to 24 hrs under shaking condition by LC-MS analysis; assay type: physicochemical; details: time 20-24 hrs
In short: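 Dried-DMSO solubility: 10 mM DMSO stock dried down, residue resolubilized in 0.1 M phosphate buffer, pH 7.4.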

Cytochrome P450 2C19 = Cytochrome P450 2C19 (Homo sapiens, UniProt P33261); test: Inhibition of CYP2C19 (unknown origin); assay type: ADME
[7] = biological target: Voltage-gated inwardly rectifying potassium channel KCNH2 (Homo sapiens, UniProt Q12809); test: Inhibition of human ERG; assay type: toxicity
[8] = Volume of distribution at steady state in Wistar Han rat at 0.9 mg/kg, po or 0.5 mg/kg, iv; assay type: ADME, organism-based; details: in vivo
[9] = Oral bioavailability in Wistar Han rat at 0.9 mg/kg; assay type: ADME, organism-based; details: in vivo
Cytochrome P450 1A2 = biological target: T2, Cytochrome P450 1A2 (Homo sapiens, UniProt P05177); test: Inhibition of CYP1A2 (unknown origin); assay type: ADME
T2 sequence (P05177 whole entry): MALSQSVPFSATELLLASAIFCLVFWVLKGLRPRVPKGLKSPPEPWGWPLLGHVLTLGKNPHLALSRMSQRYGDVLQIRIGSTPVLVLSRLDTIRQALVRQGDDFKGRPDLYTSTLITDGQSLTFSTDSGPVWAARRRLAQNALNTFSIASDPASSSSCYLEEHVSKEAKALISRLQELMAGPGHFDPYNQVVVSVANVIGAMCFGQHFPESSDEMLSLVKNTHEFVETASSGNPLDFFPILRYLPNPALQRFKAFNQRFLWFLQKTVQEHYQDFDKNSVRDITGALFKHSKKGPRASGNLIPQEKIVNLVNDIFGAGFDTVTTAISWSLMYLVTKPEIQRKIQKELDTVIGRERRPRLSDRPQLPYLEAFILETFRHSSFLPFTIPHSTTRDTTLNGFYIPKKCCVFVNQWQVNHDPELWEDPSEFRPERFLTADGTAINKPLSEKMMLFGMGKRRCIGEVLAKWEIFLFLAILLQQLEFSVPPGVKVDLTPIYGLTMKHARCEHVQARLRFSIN

Cytochrome P450 3A4 = Cytochrome P450 3A4 (Homo sapiens, UniProt P08684); test: Inhibition of CYP3A4 (unknown origin); assay type: ADME
[10] = Passive permeability of compound across apical to basolateral in human Caco2 cells at 10 uM and measured upto 120 mins by LC-MS/MS analysis; assay type: ADME, cell-based; details: Caco-2
In short: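 Apical-to-basolateral passive permeability across Caco-2 monolayers, run in the presence of inhibitors of the efflux transporters P-gp, BCRP and MRP2.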

[11] = Half life in Wistar Han rat at 0.9 mg/kg, po or 0.5 mg/kg, iv; assay type: ADME, organism-based; details: in vivo
[12] = Metabolic stability in rat hepatocyte assessed as intrinsic clearance by LC-MS/MS analysis; assay type: ADME, cell-based; details: hepatocytes
In short: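 Rat hepatocytes, compound incubated; intrinsic clearance (per 10⁶ cells) from disappearance of the parent compound over time.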

Sequence of Cytochrome P450 2C19 (P33261 whole entry): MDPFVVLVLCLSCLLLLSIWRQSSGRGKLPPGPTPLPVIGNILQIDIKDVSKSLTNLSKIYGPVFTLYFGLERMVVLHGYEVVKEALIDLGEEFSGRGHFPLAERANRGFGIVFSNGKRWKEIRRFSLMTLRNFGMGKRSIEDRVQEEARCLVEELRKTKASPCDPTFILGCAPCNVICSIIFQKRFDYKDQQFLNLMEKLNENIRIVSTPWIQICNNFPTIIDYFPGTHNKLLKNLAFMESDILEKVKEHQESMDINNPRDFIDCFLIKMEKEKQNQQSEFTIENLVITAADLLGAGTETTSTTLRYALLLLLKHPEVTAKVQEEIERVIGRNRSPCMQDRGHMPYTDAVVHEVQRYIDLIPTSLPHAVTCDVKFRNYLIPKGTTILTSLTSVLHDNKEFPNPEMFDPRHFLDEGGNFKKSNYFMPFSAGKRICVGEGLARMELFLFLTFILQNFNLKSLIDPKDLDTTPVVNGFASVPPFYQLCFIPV
Sequence of Cytochrome P450 3A4 (P08684 whole entry): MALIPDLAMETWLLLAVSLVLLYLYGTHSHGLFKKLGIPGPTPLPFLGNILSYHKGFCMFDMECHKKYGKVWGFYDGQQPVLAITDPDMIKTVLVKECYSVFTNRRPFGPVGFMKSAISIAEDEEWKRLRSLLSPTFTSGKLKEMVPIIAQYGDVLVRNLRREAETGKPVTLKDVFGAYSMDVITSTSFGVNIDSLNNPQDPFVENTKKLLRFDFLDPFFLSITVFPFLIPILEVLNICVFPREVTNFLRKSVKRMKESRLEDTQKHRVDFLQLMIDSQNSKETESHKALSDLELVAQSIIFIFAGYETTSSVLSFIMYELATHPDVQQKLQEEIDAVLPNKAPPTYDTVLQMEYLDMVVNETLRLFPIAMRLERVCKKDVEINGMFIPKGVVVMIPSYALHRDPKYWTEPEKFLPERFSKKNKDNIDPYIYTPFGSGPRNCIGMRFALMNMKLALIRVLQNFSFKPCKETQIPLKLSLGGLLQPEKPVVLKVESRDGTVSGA
Sequence of Cytochrome P450 2D6 (P10635 whole entry): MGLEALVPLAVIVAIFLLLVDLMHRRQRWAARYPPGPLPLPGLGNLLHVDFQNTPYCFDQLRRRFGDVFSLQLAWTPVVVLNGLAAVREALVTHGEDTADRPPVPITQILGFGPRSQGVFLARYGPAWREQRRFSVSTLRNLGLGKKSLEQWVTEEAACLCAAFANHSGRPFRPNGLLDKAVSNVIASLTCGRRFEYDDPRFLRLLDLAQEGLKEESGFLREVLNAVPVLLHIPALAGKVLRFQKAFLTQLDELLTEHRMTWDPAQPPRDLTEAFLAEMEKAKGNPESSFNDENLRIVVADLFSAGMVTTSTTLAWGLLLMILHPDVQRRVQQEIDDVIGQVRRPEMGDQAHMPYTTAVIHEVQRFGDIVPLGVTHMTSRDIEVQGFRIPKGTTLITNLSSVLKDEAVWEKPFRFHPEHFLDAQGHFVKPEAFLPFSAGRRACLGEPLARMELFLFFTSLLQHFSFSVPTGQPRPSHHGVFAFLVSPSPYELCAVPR
Sequence of Cytochrome P450 2C9 (P11712 whole entry): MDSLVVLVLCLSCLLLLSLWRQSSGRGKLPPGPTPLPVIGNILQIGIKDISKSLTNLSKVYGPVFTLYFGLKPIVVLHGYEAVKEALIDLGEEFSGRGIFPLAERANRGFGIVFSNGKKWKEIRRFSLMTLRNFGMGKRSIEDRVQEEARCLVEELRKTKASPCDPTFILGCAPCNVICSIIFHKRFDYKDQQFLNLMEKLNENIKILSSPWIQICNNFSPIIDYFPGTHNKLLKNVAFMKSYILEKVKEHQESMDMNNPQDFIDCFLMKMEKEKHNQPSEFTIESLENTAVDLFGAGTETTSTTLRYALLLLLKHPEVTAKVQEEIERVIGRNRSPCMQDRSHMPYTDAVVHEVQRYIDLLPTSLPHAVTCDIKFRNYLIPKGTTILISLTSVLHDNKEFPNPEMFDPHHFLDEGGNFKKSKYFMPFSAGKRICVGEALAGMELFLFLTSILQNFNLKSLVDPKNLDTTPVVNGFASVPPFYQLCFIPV
Sequence of Voltage-gated inwardly rectifying potassium channel KCNH2 (Q12809 whole entry): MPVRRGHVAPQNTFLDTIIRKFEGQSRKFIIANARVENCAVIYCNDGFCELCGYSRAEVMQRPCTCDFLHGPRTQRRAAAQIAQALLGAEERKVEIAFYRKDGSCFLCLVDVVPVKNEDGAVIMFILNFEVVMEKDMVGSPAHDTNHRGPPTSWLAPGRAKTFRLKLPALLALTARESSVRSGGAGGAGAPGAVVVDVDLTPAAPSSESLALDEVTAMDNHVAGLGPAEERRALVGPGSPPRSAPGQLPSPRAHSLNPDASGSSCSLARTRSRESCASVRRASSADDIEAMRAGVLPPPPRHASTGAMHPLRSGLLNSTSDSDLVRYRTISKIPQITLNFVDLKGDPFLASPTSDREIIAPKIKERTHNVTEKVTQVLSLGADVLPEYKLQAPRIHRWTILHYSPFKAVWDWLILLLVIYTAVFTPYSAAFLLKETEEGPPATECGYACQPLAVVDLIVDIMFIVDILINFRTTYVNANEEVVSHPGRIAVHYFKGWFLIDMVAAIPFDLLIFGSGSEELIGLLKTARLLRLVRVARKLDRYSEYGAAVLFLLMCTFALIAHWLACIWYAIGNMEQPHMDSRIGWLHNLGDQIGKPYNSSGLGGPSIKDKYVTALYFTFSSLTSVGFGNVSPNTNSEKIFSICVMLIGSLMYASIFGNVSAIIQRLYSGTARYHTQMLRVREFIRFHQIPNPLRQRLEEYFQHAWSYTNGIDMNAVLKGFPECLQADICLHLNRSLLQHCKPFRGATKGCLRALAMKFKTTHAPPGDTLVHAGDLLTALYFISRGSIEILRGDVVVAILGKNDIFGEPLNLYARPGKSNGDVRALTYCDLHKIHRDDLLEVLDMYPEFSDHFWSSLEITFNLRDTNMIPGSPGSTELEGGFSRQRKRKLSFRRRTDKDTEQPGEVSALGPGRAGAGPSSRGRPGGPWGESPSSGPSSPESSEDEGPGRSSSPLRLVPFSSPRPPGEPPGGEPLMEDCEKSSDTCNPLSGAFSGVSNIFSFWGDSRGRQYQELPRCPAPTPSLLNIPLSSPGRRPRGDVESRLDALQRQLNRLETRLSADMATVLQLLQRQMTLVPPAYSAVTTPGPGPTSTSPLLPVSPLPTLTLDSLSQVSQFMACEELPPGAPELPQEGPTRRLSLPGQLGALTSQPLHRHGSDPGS

SMILES	IC50 [2] [µM]	logD [3]	microsomal CLint [4] [µL/min/mg]	other results
FC(F)(F)c1nccc(N[C@H]2CC[C@@H](Nc3ccc4cnccc4n3)CC2)n1	7.5	2.8	26	–
FC(F)(F)c1nccc(NCC2CCN(c3ccc4nnc(Cl)n4n3)CC2)n1	23	2.7	31	–
FC(F)(F)c1nccc(N2CCN(c3ccc4nnc(Cl)n4n3)CC2)n1	> 50	2.4	< 3	–
FC(F)(F)c1nccc(N[C@H]2C[C@@H](CNc3ccc4nnc(Cl)n4n3)C2)n1	17	2.5	36	–
FC(F)(F)c1nccc(N2CCC(Nc3ccc4nnc(Cl)n4n3)CC2)n1	> 50	2.9	50	–
FC(F)(F)c1nccc(NC[C@H]2C[C@@H](Nc3ccc4nnc(Cl)n4n3)C2)n1	18	2.5	23	–
FC(F)(F)c1nccc(N[C@H]2CC[C@@H](Nc3ccc4nncn4n3)CC2)n1	35	1.7	< 3	–
Nc1nnc2ccc(N[C@H]3CC[C@@H](Nc4ccnc(C(F)(F)F)n4)CC3)nn12	26	1.4	< 3	–
FC(F)(F)c1nccc(N[C@H]2CC[C@@H](Nc3ccncn3)CC2)n1	> 50	1.9	18	–
FC(F)(F)c1nccc(N[C@H]2CC[C@@H](Nc3cnc4ccccc4c3)CC2)n1	7.2	4.6	5.2	–
FC(F)(F)c1nccc(N[C@H]2CC[C@@H](Oc3ccc4nnc(Cl)n4n3)CC2)n1	7.2	3.5	< 3	–
FC(F)(F)c1nccc(NC2CCN(c3ccc4nnc(Cl)n4n3)CC2)n1	6.1	2.6	50	–
FC(F)(F)c1nccc(N[C@H]2C[C@@H](Nc3ccc4nnc(Cl)n4n3)C2)n1	> 50	2.2	6.9	–
Clc1nnc2ccc(N[C@H]3CC[C@@H](Nc4ccncn4)CC3)nn12	31	0.7	25	–

The next lines start with results.

IC50 [2] [µM]	logD [3]	microsomal CLint [4] [µL/min/mg]	SMILES	other results
0.8	2.8	29	CSc1nnc2ccc(N[C@H]3CC[C@@H](Nc4ccnc(C(F)(F)F)n4)CC3)nn12	IC50 [1]: 5.9 µM
1.8	3.8	< 3	FC(F)(F)c1nccc(N[C@H]2CC[C@@H](Nc3ccc4nnc(C(F)(F)F)n4n3)CC2)n1	–
1.2	3.7	< 3	FC(F)(F)c1nccc(O[C@H]2CC[C@@H](Nc3ccc4nnc(Cl)n4n3)CC2)n1	–
1.8	> 5.3	7.5	FC(F)(F)c1cccc(N[C@H]2CC[C@@H](Nc3ccnc(C(F)(F)F)n3)CC2)c1	–
1.1	3.6	18	CN(c1ccnc(C(F)(F)F)n1)[C@H]1CC[C@@H](Nc2ccc3nnc(Cl)n3n2)CC1	–
5	2.9	22	FC(F)(F)c1nccc(N[C@H]2CC[C@@H](Nc3ncnc4sccc34)CC2)n1	–
0.3	3.1	< 3	FC(F)(F)c1nccc(N[C@H]2CC[C@@H](Nc3ccc4nnc(Cl)n4n3)CC2)n1	IC50 (Cytochrome P450 2C9): 10 µM; IC50 [1]: 3.2 µM; IC50 (Cytochrome P450 2D6): > 30 µM; AUC [5]: 3.21 µM·h; solubility [6]: 19 µM (≈ 7.84 µg/mL); IC50 (Cytochrome P450 2C19): 14 µM; IC50 [7]: 24 µM; Vdss [8]: 2.2 L/kg; bioavailability [9]: 72%; IC50 (Cytochrome P450 1A2): > 30 µM; IC50 (Cytochrome P450 3A4): 18 µM; Papp A→B at 2 h, 10 µM [10]: 44 ×10⁻⁶ cm/s; half-life [11]: 4 h
0.6	3.8	< 3	COc1ncc(N[C@H]2CC[C@@H](Nc3ccc4nnc(Cl)n4n3)CC2)cc1Cl	–
4.5	4.5	< 3	FC(F)(F)c1nccc(N[C@H]2CC[C@@H](Nc3ccc4nnc(C5CC5)n4n3)CC2)n1	–
1.1	3.4	17	FC(F)(F)c1nccc(N[C@@H]2CC[C@H](Nc3ccc4nnc(Cl)n4n3)C2)n1 (racemic)	–
1.4	5.2	9.2	FC(F)(F)c1cccc(N[C@H]2CC[C@@H](Nc3ccc4nnc(Cl)n4n3)CC2)c1	–
1.5	2.9	11	FC(F)(F)c1cc(N[C@H]2CC[C@@H](Nc3ccc4nnc(Cl)n4n3)CC2)ccn1	–
4.2	3	11	FC(F)(F)c1nccc(N[C@]23CC[C@](Nc4ccc5nnc(Cl)n5n4)(CC2)CC3)n1	–
2.2	4.3	< 3	FC(F)(F)c1nccc(N[C@H]2CC[C@@H](Nc3ccnc(C(F)(F)F)n3)CC2)n1	solubility [6]: 37 µM (≈ 15 µg/mL); CLH [12]: < 1 10^-6uL/min
4.7	2.3	< 3	Cc1nnc2ccc(N[C@H]3CC[C@@H](Nc4ccnc(C(F)(F)F)n4)CC3)nn12	–
1.1	2.9	< 3	FC(F)(F)c1nccc(N[C@H]2CC[C@@H](Nc3ccc4nnc(Br)n4n3)CC2)n1	IC50 [1]: 6.1 µM
0.4	4.3	9.9	FC(F)(F)c1nccc(N[C@H]2CC[C@@H](Nc3ccc4ncc(Cl)n4n3)CC2)n1	–
6.1	2.8	37	FC(F)(F)c1nccc(N2CCC(CNc3ccc4nnc(Cl)n4n3)CC2)n1	–
0.5	3.5	12	CN(c1ccc2nnc(Cl)n2n1)[C@H]1CC[C@@H](Nc2ccnc(C(F)(F)F)n2)CC1	–
